Test results: ChEMBL document CHEMBL4680221, “Discovery of pyrazole derivatives as cellular active inhibitors of histone lysine specific demethylase 5B (KDM5B/JARID1B)” (Eur J Med Chem, 2020)

Columns and labels:
[1] = biological target: T1, Lysine-specific demethylase 5B (Homo sapiens, UniProt Q9UGL1); assay: Inhibition of recombinant human N-terminal FLAG-tagged KDM5B expressed in Sf9 insect cells at 10 uM using biotin-H3K4me as substrate by ALPHA relative to control
Outline: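 ALPHA demethylase assay. Recombinant KDM5B (4 nM) was preincubated with compound, then biotin-H3K4me3 peptide (64 nM) was added. Buffer: 10 μM α-KG, 100 μM ascorbate, 50 μM (NH4)2Fe(SO4)2, 50 mM HEPES pH 7.5, 0.01% Tween 20, 0.1% BSA. Read-out used streptavidin donor and H3K4me1-2 antibody acceptor beads. Data were normalized to blank control and IC50 fitted.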

[2] = biological target: T2, Lysine-specific demethylase 4A (Homo sapiens) (UniProt O75164); assay: Inhibition of KDM4A (unknown origin) at 0.25 uM relative to control
T2 sequence (whole entry): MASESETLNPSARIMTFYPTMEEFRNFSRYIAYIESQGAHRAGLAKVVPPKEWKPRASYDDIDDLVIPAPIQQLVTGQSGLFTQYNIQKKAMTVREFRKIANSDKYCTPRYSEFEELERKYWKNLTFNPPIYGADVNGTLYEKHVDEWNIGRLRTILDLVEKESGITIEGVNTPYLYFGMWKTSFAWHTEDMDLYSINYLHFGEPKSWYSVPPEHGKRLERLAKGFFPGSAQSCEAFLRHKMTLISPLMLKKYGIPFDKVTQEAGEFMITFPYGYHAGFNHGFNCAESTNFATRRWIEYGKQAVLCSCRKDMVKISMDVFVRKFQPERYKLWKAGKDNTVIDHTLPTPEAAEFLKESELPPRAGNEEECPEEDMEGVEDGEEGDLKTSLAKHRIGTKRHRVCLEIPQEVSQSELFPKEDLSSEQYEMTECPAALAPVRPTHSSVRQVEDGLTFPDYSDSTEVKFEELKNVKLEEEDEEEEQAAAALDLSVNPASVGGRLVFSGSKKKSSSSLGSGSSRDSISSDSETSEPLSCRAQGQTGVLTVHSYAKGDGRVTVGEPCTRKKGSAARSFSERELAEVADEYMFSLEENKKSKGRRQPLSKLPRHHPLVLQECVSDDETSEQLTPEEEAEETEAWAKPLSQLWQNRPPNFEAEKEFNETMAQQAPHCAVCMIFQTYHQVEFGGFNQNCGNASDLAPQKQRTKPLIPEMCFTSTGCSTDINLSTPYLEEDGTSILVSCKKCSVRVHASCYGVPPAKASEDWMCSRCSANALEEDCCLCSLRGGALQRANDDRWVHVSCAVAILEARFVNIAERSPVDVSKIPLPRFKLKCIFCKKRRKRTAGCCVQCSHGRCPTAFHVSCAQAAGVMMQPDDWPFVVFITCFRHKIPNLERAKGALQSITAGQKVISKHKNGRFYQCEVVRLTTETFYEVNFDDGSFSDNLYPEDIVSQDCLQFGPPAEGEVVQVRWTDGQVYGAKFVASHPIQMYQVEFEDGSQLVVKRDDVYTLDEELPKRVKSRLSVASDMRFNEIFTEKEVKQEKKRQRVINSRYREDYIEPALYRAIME

[3] = biological target: T2, Lysine-specific demethylase 4A (Homo sapiens); assay: Inhibition of KDM4A (unknown origin) at 1 uM relative to control
[4] = biological target: Lysine-specific demethylase 5A (Homo sapiens, UniProt P29375); assay: Inhibition of KDM5A (unknown origin) at 0.25 uM relative to control
[5] = biological target: Lysine-specific demethylase 6B (Homo sapiens, UniProt O15054); assay: Inhibition of KDM6B (unknown origin) at 0.25 uM relative to control
[6] = biological target: T3, Lysine-specific demethylase 4A (Homo sapiens, UniProt O75164); assay: Inhibition of KDM4A (unknown origin)
T3 sequence (O75164 whole entry): T2 sequence (whole entry)

[7] = biological target: T4, Lysine-specific demethylase 4C (Homo sapiens, UniProt Q9H3R0); assay: Inhibition of KDM4C (unknown origin)
T4 sequence (Q9H3R0 whole entry): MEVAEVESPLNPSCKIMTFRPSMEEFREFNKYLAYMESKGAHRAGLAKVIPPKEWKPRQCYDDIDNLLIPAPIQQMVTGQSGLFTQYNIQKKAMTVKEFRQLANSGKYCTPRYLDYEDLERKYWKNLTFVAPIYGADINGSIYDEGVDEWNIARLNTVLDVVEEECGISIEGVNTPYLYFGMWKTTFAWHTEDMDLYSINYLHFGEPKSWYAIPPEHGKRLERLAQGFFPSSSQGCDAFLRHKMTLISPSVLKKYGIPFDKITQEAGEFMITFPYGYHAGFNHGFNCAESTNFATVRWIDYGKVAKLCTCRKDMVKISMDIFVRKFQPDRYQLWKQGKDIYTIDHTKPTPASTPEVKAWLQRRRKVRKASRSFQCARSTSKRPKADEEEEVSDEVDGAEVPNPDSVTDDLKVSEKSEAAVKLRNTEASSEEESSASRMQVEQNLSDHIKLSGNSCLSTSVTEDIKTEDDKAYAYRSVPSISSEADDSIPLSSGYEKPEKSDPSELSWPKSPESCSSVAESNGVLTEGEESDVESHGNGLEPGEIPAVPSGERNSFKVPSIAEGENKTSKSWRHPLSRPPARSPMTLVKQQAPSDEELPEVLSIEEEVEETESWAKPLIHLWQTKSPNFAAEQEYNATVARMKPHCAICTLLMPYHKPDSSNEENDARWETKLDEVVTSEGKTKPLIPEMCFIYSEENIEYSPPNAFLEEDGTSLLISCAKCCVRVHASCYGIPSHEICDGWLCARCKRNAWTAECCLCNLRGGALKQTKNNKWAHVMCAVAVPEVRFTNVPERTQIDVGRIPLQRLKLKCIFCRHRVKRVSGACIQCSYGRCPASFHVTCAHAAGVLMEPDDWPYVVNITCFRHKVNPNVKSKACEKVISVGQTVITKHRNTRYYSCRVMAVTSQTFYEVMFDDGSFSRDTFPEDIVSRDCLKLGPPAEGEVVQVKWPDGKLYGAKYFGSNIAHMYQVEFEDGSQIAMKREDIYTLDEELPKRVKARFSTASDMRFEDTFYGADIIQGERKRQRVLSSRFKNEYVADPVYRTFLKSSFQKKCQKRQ

[8] = biological target: T1, Lysine-specific demethylase 5B; assay: Inhibition of KDM5B in human MKN-45 cells assessed as increase in H3K4me3 accumulation measured after 5 days by Hoechst 33342 staining based immunofluorescence assay; type: cell-based; conditions: time 5.0 day
Outline: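 MKN45 cells were seeded and left 24 h, then treated for 5 days. Cells were fixed in 4% paraformaldehyde, permeabilised with 0.1% Triton X-100 for 20 min and blocked with 5% BSA for 1 h. H3K4me2 or H3K4me3 primary antibody was applied at 4°C overnight, followed by Alexa Fluor 488 secondary and Hoechst 33342 (5 µg/mL) nuclear stain. Signal was quantified by high content imaging; three independent experiments.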

[9] = Cytotoxicity against human GES1 cells assessed as reduction in cell proliferation at 100 uM by MTS assay relative to control; type: cell-based; conditions: read-out: Activity
Outline: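 Normal human gastric epithelial GES-1 cells, seeded at 3×10^3 cells per well and exposed to 100 μM. Antiproliferation rate was read by MTS assay.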

T1 sequence (Q9UGL1 whole entry): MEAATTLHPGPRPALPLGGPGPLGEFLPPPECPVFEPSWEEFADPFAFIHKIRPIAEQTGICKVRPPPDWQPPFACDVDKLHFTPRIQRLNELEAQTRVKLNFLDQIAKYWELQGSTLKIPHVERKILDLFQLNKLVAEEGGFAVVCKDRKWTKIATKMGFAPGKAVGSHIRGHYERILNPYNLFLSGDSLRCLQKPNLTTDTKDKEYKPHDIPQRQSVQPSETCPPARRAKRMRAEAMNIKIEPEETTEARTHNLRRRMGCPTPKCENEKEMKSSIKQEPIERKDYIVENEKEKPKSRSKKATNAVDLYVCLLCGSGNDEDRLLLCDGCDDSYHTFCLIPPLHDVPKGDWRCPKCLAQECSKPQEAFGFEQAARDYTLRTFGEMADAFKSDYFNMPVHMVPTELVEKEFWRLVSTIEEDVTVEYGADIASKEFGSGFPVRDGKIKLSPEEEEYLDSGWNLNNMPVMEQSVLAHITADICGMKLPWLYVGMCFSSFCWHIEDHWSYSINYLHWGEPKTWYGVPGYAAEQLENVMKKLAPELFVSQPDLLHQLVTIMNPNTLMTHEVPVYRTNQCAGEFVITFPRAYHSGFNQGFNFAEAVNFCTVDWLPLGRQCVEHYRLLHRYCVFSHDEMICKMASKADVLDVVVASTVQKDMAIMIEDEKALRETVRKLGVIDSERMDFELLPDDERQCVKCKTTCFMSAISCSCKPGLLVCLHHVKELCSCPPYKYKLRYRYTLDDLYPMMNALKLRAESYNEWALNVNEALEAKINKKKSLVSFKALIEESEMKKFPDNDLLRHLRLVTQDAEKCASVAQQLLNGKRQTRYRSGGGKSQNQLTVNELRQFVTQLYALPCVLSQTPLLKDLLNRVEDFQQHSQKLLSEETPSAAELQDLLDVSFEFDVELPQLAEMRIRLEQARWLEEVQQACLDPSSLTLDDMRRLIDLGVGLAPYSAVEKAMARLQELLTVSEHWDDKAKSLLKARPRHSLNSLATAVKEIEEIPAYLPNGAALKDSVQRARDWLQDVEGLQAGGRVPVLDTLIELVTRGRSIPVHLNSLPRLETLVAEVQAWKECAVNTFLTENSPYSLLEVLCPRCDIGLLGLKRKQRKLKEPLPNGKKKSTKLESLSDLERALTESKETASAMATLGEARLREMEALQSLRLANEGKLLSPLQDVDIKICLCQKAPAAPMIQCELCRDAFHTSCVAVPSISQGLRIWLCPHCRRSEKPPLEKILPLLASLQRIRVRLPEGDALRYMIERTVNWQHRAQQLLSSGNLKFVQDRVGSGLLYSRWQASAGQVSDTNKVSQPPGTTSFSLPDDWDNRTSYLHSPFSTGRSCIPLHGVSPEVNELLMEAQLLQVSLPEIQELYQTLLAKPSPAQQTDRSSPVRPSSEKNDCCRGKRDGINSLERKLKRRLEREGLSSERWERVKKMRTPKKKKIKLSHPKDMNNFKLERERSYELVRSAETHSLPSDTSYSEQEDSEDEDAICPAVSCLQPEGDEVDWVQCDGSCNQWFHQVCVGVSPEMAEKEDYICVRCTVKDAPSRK
Lysine-specific demethylase 5A, sequence (P29375 whole entry): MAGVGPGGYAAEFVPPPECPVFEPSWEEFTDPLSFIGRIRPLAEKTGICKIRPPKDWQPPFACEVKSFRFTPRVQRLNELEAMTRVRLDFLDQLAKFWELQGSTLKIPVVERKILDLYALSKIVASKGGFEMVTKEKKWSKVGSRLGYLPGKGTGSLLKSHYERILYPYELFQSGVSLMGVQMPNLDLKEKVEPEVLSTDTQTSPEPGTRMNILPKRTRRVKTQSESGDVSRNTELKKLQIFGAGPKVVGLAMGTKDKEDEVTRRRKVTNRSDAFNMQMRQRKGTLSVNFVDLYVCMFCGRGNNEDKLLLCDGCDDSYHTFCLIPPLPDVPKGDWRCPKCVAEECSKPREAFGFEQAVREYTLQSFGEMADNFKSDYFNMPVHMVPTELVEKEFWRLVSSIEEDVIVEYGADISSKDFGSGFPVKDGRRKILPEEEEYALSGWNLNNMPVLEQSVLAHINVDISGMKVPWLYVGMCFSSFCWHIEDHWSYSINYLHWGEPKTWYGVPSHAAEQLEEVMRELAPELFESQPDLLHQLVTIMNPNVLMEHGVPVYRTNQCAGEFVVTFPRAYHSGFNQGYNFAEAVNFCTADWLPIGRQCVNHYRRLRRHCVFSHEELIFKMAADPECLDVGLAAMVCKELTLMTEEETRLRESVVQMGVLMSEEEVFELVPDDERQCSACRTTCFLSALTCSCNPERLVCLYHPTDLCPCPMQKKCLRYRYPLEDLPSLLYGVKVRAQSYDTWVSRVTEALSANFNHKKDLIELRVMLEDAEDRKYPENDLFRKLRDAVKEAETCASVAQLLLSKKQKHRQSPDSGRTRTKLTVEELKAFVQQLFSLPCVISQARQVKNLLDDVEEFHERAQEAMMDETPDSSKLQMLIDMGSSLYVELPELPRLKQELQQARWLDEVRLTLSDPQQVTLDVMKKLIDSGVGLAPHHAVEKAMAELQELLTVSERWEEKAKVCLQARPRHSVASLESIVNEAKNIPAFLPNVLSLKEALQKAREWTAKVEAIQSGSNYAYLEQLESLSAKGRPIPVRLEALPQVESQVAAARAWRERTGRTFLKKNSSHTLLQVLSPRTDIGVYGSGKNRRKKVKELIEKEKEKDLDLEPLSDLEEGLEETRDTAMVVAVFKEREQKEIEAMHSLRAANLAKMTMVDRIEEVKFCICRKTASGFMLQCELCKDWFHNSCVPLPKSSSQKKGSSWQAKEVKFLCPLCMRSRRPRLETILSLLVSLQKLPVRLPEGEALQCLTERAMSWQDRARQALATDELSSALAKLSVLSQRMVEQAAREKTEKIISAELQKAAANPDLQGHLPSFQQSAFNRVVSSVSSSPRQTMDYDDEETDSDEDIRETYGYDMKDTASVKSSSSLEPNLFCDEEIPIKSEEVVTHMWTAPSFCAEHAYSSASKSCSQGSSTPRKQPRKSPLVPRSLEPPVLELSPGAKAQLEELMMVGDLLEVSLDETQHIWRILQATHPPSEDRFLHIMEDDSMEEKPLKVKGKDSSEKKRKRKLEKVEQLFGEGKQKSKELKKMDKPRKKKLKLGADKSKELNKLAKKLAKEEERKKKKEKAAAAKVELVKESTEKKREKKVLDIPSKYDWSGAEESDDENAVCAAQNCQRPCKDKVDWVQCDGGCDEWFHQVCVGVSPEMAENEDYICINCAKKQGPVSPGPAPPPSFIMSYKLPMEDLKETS
Lysine-specific demethylase 6B, sequence (O15054 whole entry): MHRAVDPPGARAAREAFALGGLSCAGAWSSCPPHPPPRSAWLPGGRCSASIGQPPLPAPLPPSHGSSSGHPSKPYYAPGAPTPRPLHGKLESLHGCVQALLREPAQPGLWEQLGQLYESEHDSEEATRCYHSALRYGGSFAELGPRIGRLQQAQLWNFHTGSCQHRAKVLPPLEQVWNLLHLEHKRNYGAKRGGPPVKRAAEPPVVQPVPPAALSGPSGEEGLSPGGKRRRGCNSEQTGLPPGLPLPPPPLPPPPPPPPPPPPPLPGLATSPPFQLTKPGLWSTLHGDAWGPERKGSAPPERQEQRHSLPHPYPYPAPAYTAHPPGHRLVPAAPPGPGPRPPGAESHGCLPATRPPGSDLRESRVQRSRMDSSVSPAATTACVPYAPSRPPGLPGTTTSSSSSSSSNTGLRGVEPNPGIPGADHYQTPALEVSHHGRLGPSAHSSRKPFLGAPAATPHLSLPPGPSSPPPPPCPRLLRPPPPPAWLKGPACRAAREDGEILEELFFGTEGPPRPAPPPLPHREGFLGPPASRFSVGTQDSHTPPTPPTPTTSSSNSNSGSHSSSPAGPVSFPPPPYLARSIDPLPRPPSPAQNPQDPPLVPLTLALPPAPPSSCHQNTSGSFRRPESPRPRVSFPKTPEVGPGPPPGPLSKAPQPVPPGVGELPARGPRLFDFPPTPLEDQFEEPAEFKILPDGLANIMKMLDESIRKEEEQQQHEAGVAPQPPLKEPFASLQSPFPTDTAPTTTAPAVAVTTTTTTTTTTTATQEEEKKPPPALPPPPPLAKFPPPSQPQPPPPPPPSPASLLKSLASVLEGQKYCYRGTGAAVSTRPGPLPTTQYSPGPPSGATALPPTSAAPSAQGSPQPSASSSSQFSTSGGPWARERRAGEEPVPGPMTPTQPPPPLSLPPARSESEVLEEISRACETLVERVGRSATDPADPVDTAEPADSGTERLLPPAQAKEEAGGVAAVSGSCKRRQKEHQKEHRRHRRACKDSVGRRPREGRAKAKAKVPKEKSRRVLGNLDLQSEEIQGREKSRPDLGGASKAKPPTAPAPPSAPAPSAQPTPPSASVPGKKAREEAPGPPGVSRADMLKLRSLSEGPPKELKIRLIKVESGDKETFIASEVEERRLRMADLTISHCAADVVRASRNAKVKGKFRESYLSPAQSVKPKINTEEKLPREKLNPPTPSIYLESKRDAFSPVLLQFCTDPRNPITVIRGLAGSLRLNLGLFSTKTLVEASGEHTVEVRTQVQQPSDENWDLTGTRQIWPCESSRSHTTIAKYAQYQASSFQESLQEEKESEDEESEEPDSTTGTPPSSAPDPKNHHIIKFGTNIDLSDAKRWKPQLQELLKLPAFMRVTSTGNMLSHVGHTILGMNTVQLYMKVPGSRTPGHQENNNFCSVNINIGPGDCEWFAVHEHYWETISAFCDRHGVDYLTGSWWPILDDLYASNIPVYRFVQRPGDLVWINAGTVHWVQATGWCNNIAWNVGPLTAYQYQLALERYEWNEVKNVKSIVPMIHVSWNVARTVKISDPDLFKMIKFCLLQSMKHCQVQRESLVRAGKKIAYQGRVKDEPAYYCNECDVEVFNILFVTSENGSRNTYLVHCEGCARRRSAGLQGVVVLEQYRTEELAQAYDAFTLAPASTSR

inhibition [1]: 95.8%
inhibition [2]: 29.4%
inhibition [3]: 56.2%
inhibition [4]: 62.4%
inhibition [5]: 12.4%
IC50 [6]: 0.954 µM
IC50 [7]: 1.11 µM
inhibition [8]: Dose-dependent effect
Structure (SMILES): COc1ccc(-n2cc(C(=O)NCC(C)(C)N3CCOCC3)c(-c3ccccc3)n2)cc1
inhibition at 100 µM [9]: < 10%
